Measured values published in ChEMBL document CHEMBL1155706, “Vertilecanins: new phenopicolinic acid analogues from Verticillium lecanii” (2001).
Activity calls are given as the source filed them. The calls are words filed in the database; no cut-off is given here.

Experiments:
Helicoverpa zea [1] = assay: Antiinsectan activity in Helicoverpa zea at 100 ppm; format: functional, organism-based
Procedure, shortened: (§1)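 Test material was mixed into the H. zea diet at the stated ppm level (100 or 1500 ppm). Activity was scored as the reduction in weight gain relative to controls.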

Helicoverpa zea [2] = assay: Antiinsectan activity in Helicoverpa zea assessed as reduction in weight gain at 1500 ppm relative to control; format: functional; set-up: scale not given: the % may be the effect or the level left; procedure, shortened: as §1
Bacillus subtilis = assay: Antibacterial activity against Bacillus subtilis ATCC 6051 at 100 ug/disk by standard disk diffusion assay; format: functional
Procedure, shortened: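 Standard paper-disk diffusion test with 100 μg loaded per disk against B. subtilis ATCC 6051. Read-out is the diameter of the inhibition zone in mm.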

Row | SMILES | Activity (Helicoverpa zea [1]) | Activity (Helicoverpa zea [2]) [%] | zone of inhibition at 100 µg/disc (Bacillus subtilis; read-out: IZ) [mm] | Activity (Bacillus subtilis)
1 | COC(=O)CNC(=O)c1ccc([C@H](O)c2ccccc2)cn1 | inactive |  |  | 
2 | O=C(O)c1ccc([C@H](O)c2ccccc2)cn1 [VERTILECANIN A] | inactive | 49 | 8 | 
3 | O=C(O)CCCCCC/C=C/CO | inactive |  |  | inactive
4 | COC(=O)c1ccc([C@H](O)c2ccccc2)cn1 | inactive |  |  | 
5 | COC(=O)CNC(=O)c1ccc(C(=O)c2ccccc2)cn1 | inactive |  |  | 
6 | O=C(O)/C=C/CCCCCCC(=O)O | inactive |  |  | 
7 | O=C(O)CNC(=O)c1ccc([C@H](O)c2ccccc2)cn1 | inactive |  |  | inactive
